Where a SMILES comes first, the peptide text is derived from it. Where no end group is shown, it is not given here. [ ]: non-standard residue; d: D form. The star is where a group is joined. pY = N[C@@H](Cc1ccc(OP(=O)(O)O)cc1)C(=O)O; Cbz = O=C(OCc1ccccc1)*
Legend:
PTPN18 [1] = target: T1, PTPN18 (Homo sapiens, UniProt Q99952); assay: PTPN18-catalyzed hydrolysis of pY-containing peptides; assay type: biochemical; details: for Kcat/Km of PTPN18: calculated; for Kcat/Km of PTPN18 / Kcat for PTPN18 catalysis: range over the three peptides, pH 6.5, 37 °C, 10 nM PTPN18
T1 sequence (Q99952 6-300): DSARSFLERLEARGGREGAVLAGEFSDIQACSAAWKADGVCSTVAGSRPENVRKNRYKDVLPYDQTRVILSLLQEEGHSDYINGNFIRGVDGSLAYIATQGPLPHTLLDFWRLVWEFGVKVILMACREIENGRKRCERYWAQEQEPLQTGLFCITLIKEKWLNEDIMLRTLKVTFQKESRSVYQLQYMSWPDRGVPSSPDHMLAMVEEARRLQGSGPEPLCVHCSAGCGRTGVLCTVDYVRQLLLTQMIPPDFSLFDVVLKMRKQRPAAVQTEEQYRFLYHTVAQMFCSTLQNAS
In short: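 Peptide dephosphorylation by the phosphatase, read by two methods: tyrosine fluorescence gain (excitation 280 nm, emission 305 nm) and an end-point inorganic phosphate assay at 620 nm. Conditions were 37 °C in 50 mM 3,3-dimethylglutarate pH 6.5, 1 mM DTT, 1 mM EDTA, ionic strength 0.15 M. Reactions started with enzyme at 10 nM final. Kinetics came from nonlinear least-squares regression.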

[2] = tested on: HER2 level in HepG2 cells; assay: EGF-induced HER2 degradation with proteasome inhibitor; assay type: cell-based; details: 100 ng/ml EGF
In short: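 HepG2 cells are transfected with control vector or PTPN18, preincubated with MG-132, then exposed to EGF for a time course. HER2 is detected by western blot with a specific antibody and quantified.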

[3] = tested on: PTPN18 mutants V65A, V65I, P272M; assay: Catalytic activity of PTPN18 pY+1 pocket mutants towards HER2 phospho-peptides; assay type: biochemical, human; details: mutations V65A, V65I and P272M versus wild type
In short: (§1)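 Recombinant PTPN18 (wild type or mutant) hydrolysing pY-containing peptides at 37 °C in 50 mM 3,3-dimethylglutarate, pH 6.5, 1 mM DTT, 1 mM EDTA, ionic strength 0.15 M. Reactions are started by adding enzyme to 10 nM final. Read-out is tyrosine fluorescence (ex 280/em 305 nm) or inorganic-phosphate end-point at 620 nm. Kinetics are fitted by nonlinear least-squares regression.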

[4] = tested on: PTPN18 mutants R198A, R198E; assay: Catalytic activity of PTPN18 R198 mutants towards HER2 phospho-peptides; assay type: biochemical, human; details: R198 changed to Ala or Glu versus wild type
In short: as §1

PTPN18 [5] = target: T1, PTPN18; assay: pNPP phosphatase assay; assay type: biochemical; details: PTPN18 versus PTP1B, DMG buffer, 37 °C
PTPN18 V65A = target: T2, PTPN18 V65A (UniProt Q99952 1-460, V65A); assay: cell-based or functional assay
T2 sequence (looked up): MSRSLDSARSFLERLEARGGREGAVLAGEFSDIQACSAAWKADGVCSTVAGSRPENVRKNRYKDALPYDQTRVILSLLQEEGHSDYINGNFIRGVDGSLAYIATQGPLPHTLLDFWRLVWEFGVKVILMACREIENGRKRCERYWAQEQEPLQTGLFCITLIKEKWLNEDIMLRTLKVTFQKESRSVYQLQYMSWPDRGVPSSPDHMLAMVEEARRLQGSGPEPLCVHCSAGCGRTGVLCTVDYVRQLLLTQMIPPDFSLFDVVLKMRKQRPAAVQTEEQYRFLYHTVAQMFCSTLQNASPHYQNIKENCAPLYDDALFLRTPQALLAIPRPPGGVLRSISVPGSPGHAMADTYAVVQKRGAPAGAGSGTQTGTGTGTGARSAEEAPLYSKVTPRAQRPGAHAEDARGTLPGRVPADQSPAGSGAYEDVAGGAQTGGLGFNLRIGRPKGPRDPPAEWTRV

PTPN18 V65I = target: T3, PTPN18 V65I (UniProt Q99952 1-460, V65I); assay: cell-based or functional assay
T3 sequence (looked up): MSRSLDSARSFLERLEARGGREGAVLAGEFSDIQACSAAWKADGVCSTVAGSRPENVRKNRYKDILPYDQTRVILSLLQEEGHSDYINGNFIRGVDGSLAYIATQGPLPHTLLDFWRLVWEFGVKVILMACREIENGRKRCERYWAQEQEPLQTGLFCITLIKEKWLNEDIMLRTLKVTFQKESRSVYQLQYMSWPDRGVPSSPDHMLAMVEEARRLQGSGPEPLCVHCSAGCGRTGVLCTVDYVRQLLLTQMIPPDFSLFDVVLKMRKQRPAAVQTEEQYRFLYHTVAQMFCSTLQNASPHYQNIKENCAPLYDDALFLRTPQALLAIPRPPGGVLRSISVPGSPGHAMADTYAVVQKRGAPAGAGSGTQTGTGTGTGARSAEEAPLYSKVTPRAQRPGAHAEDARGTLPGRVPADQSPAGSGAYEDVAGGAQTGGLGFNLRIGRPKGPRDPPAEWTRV

PTPN18 P272M = target: T4, PTPN18 P272M (UniProt Q99952 1-460, P272M); assay: cell-based or functional assay
T4 sequence (looked up): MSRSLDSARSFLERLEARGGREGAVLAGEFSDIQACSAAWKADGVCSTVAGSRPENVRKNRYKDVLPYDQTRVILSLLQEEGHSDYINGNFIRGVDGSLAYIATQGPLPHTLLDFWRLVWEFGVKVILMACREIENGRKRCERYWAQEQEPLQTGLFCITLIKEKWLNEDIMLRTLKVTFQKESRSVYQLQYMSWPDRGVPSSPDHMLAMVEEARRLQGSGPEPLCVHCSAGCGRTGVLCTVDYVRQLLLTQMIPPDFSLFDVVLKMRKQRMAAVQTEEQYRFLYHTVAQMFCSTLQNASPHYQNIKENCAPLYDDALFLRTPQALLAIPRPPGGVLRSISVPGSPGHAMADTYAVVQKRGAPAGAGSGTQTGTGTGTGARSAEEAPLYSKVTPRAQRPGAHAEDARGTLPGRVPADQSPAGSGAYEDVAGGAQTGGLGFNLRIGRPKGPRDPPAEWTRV

HER2 pY^1221pY^1222: HER2 doubly phosphorylated Y1221/Y1222 site phospho-peptide (FDNL[pY][pY]WDQD)
PTPN18 activity towards the peptide (in words) (PTPN18 [1]): very weak activity

CC(C)C[C@@H](C=O)NC(=O)[C@H](CC(C)C)NC(=O)[C@H](CC(C)C)NC(=O)OCc1ccccc1 [MG132] (Cbz-Leu-Leu-Leu-aldehyde)
Effect on PTPN18-overexpression-promoted HER2 degradation ([2]; HepG2 cells transfected with PTPN18, 5 μM MG-132 for 16 h): almost abolished | Endogenous HER2 expression level ([2]; HepG2 cells, 5 μM MG-132 preincubated for 16 h): significantly increased

Ac-ENPEpY^1248 LGLD-NH2 [HER2 pY^1248]
Decrease of PTPN18 activity towards the peptide by mutation [3]: > 2 fold | Decrease of PTPN18 activity towards the peptide by mutation [4]: 2-3 fold | Kcat/Km of PTPN18 (PTPN18 [1]): 400000 to 800000 M⁻¹ s⁻¹ | Kcat for PTPN18 catalysis (PTPN18 [1]): 4 to 11.2 s⁻¹

Ac-ENPE pY^1196 LTPQ-NH2 [HER2 pY^1196]
Decrease of PTPN18 activity towards the peptide by mutation [3]: > 2 fold | Kcat/Km of PTPN18 relative to its Kcat/Km towards HER2 pY^1248 (PTPN18 [1]): approximately half | Kcat/Km of PTPN18 (PTPN18 [1]): 400000 to 800000 M⁻¹ s⁻¹ | Kcat for PTPN18 catalysis (PTPN18 [1]): 4 to 11.2 s⁻¹

PLQRpY^1112 SEDP [HER2 pY^1112]
Decrease of PTPN18 activity towards the peptide by mutation [4]: 2-3 fold | Kcat/Km of PTPN18 (PTPN18 [1]): 400000 to 800000 M⁻¹ s⁻¹ | Kcat for PTPN18 catalysis (PTPN18 [1]): 4 to 11.2 s⁻¹

O=[N+]([O-])c1ccc(OP(=O)(O)O)cc1 [pNPP, para-nitrophenyl phosphate]
Kcat/Km of PTPN18 lower than that of PTP1B (PTPN18 [5]): 2000 fold

B1: HER2 pY1248 phospho-peptide (Ac-ENPEpY1248LGLD-NH2) (peptide)
peptide: Ac-ENPE[pY]LGLD-NH2
SMILES: CC(=O)N[C@@H](CCC(=O)O)C(=O)N[C@@H](CC(N)=O)C(=O)N1CCC[C@H]1C(=O)N[C@@H](CCC(=O)O)C(=O)N[C@@H](Cc1ccc(OP(=O)(O)O)cc1)C(=O)N[C@@H](CC(C)C)C(=O)NCC(=O)N[C@@H](CC(C)C)C(=O)N[C@@H](CC(=O)O)C(N)=O
decrease of PTPN18 activity towards the peptide (Figure 6B) (PTPN18 V65A): > 2 fold | decrease of PTPN18 activity towards the peptide (Figure 6B) (PTPN18 V65I): > 2 fold | decrease of PTPN18 activity towards the peptide (Figure 6B) (PTPN18 P272M): > 2 fold

B2: HER2 pY1196 phospho-peptide (Ac-ENPEpY1196LTPQ-NH2) (peptide)
peptide: Ac-ENPE[pY]LTPQ-NH2
SMILES: CC(=O)N[C@@H](CCC(=O)O)C(=O)N[C@@H](CC(N)=O)C(=O)N1CCC[C@H]1C(=O)N[C@@H](CCC(=O)O)C(=O)N[C@@H](Cc1ccc(OP(=O)(O)O)cc1)C(=O)N[C@@H](CC(C)C)C(=O)N[C@H](C(=O)N1CCC[C@H]1C(=O)N[C@@H](CCC(N)=O)C(N)=O)[C@@H](C)O
decrease of PTPN18 activity towards the peptide (Figure 6B) (PTPN18 V65A): > 2 fold | decrease of PTPN18 activity towards the peptide (Figure 6B) (PTPN18 V65I): > 2 fold | decrease of PTPN18 activity towards the peptide (Figure 6B) (PTPN18 P272M): > 2 fold

— paper PMC4152746 (Cell Research, 2014)
